# Results of several laboratories.
# Each line is one published result; the experiments were not run side by side.
# Organism: Acinetobacter baumannii
# Read-out: microbial growth
SMILES,test,system,conditions,MIC
COC(=O)c1cc(-c2cccc(NC(=S)Nc3cccc(Cl)c3)c2)on1,broth dilution,BAA1605,,> 64 µg/mL
Cc1cc(/C=C2\Sc3ccccc3N2CCCN2CCC(C)CC2)c2ccccc2[n+]1C.[I-],broth dilution,ATCC19606,drug-resistant strain,16 µg/mL
COC(=O)c1cc(-c2cccc(NC(=O)Nc3ccccc3OC)c2)on1,broth dilution,BAA1605,,> 64 µg/mL
CN[C@@H]1[C@H](O)[C@H](NC)[C@H]2O[C@@]3(O)C(=O)C[C@@H](C)O[C@H]3O[C@@H]2[C@H]1O,broth dilution,ATCC19606,,> 200 µg/mL
CC(=O)C1=C(O)C(CC(C)C)NC1=O (centres unmarked),,ATCC19606,,> 200 µg/mL
COc1ccc2cc1Oc1cc(ccc1OC)CCC(N[C@@H]1CCCc3ccccc31)CCCC2 (some centres unmarked),broth dilution,ATCC19606,,> 100 µg/mL
Cc1c(NN=C(C#N)C2=NC(=O)CS2)c(=O)n(-c2ccccc2)n1C,broth dilution,,,0.43 µg/mL
Fc1c(F)c(F)c(F)c(F)c1F,,ATCC19606,,> 250 µg/mL
CN[C@H](CC(C)C)C(=O)N[C@H]1C(=O)N[C@@H](CC(N)=O)C(=O)N[C@H]2C(=O)N[C@H]3C(=O)N[C@H](C(=O)N[C@H](C(=O)O)c4cc(O)cc(O)c4-c4cc3ccc4O)[C@H](O)c3ccc(c(Cl)c3)Oc3cc2cc(c3O[C@@H]2O[C@H](CO)[C@@H](O)[C@H](O)[C@H]2O[C@H]2C[C@](C)(N)[C@H](O)[C@H](C)O2)Oc2ccc(cc2Cl)[C@H]1O,broth dilution,ATCC19606,drug-resistant strain,64 µg/mL
Fc1c(F)c(F)c(-c2c(F)c(F)c(F)c(F)c2F)c(F)c1F,,ATCC19606,,> 250 µg/mL
COC(=O)c1cc(-c2cccc(NC(=O)Nc3cccc(Br)c3)c2)on1,broth dilution,BAA1605,,> 64 µg/mL
C[n+]1ccc(/C=C2\Sc3ccccc3N2CCCN2CCCCC2)c2ccccc21.[I-],broth dilution,ATCC19606,drug-resistant strain,64 µg/mL
CCOC(=O)c1cc(-c2cccc(NC(=O)Nc3ccc(Cl)c(Cl)c3)c2)on1,broth dilution,BAA1605,,> 64 µg/mL
C[n+]1c(/C=C/c2c[nH]c3ccccc23)cc(/C=C2\Sc3ccccc3N2CCCN2CCCC2)c2ccccc21.[I-],broth dilution,ATCC19606,drug-resistant strain,32 µg/mL
